According to ChEMBL document CHEMBL1139825, “Kinesin spindle protein (KSP) inhibitors. Part 7: Design and synthesis of 3,3-disubstituted dihydropyrazolobenzoxazines as potent inhibitors of the mitotic kinesin KSP” (Bioorg Med Chem Lett, 2007):
Calls of active or inactive are those of the source. The rule behind the calls is not given here.

Columns and labels:
[1] = molecular target: T1, Kinesin-like protein KIF11 (Homo sapiens, UniProt P52732); experiment: Inhibition of kinesin spindle protein
T1 sequence (P52732 whole entry): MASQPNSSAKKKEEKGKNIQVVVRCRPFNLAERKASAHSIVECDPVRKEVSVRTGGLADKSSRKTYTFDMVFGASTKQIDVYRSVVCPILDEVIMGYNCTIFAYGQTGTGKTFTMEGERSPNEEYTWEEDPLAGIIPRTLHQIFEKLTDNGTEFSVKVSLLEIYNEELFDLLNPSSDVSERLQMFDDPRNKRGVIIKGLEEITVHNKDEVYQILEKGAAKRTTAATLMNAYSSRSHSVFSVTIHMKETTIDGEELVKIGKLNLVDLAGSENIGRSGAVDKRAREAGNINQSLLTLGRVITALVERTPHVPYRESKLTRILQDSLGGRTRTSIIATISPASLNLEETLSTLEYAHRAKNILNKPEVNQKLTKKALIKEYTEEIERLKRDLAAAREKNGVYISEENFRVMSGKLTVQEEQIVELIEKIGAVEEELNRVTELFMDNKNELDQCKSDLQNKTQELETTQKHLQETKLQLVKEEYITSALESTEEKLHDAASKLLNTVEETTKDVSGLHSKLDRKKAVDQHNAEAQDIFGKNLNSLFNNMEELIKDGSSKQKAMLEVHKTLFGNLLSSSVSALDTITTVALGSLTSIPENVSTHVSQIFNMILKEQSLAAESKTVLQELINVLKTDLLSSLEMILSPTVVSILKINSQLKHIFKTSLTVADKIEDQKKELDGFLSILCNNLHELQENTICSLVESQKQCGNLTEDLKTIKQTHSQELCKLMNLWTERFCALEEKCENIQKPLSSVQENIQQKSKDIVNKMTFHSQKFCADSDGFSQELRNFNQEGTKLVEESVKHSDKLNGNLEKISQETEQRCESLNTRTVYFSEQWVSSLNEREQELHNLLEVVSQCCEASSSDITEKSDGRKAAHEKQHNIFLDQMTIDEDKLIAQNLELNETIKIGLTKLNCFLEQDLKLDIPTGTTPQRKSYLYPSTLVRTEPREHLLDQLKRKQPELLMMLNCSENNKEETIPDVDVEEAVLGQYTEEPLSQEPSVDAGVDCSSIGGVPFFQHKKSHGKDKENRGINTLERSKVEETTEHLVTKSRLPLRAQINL

[2] = Ratio of IC50 for KB-V-1 cells to IC50 for KB-3-1 cells after 16 hrs; type: functional, Homo sapiens
Outline: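 Mitotic arrest measured in Pgp-high KB-V-1 cells (derived from parental KB-3-1 by culture with vinblastine; >500-fold higher Pgp mRNA and protein) and in parental KB-3-1 cells. 16 h incubation, 11-point half-log dilution series. Read-out is phospho-nucleolin level. The ratio is the IC50 in KB-V-1 divided by the IC50 in KB-3-1.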

[3] = Clearance in dog at 0.25 mg/kg, iv; type: ADME, organism-based, Canis lupus familiaris; set-up: dose 0.25 mg/kg, route intravenous; settings: in vivo
Outline: (§1)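 Cassette intravenous dosing in dogs, compounds given together as a DMSO solution at 0.25 mg/kg. Two dogs per dose, with the value being their average. Individual determinations fell within ±25% of the mean.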

[4] = Half life in dog at 0.25 mg/kg, iv; type: ADME, organism-based, Canis lupus familiaris; set-up: dose 0.25 mg/kg, route intravenous; settings: in vivo; outline: as §1
[5] = molecular target: Voltage-gated inwardly rectifying potassium channel KCNH2 (Homo sapiens, UniProt Q12809); experiment: Inhibition of hERG expressed in HEK cells; type: toxicity, cell-based, HEK293
Chain of Voltage-gated inwardly rectifying potassium channel KCNH2 (Q12809 whole entry): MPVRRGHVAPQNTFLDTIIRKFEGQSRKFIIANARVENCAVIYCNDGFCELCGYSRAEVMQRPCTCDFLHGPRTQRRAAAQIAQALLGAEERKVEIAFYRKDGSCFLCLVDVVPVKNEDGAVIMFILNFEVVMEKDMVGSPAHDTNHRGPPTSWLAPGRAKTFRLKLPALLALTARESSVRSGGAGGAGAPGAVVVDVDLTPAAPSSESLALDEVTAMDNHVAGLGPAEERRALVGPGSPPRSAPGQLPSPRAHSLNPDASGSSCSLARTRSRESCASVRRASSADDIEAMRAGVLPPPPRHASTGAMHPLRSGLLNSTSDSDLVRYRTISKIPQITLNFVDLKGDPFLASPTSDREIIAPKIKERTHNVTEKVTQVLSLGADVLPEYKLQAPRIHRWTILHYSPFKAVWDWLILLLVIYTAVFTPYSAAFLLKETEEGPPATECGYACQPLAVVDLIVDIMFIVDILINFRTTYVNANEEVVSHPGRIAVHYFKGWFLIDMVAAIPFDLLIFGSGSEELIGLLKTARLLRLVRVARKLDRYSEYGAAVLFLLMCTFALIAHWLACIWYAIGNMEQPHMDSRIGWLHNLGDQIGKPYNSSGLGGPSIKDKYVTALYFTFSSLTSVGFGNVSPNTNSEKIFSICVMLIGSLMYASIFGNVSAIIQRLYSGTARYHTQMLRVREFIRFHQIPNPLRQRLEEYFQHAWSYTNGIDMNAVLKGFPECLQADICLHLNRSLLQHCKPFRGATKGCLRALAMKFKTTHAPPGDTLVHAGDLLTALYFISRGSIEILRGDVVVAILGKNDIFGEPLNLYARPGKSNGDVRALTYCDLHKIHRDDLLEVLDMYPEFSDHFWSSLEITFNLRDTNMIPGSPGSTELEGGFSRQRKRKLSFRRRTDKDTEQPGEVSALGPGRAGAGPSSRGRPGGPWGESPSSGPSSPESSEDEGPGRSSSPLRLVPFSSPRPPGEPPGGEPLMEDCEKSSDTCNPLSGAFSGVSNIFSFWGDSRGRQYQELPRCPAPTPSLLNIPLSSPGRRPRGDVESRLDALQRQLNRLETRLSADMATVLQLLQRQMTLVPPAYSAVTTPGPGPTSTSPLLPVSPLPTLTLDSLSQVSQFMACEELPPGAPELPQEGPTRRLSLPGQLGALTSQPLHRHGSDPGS

[6] = test system: A2780; experiment: Mitotic arrest in human A2780 cells assessed as G2/M block after 16 hrs; type: functional, cell-based; settings: A2780, 16 h
Outline: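 A2780 human ovarian carcinoma cells treated 16 h across a 7-point half-log dilution series. Mitosis-specific nucleolin phosphorylation read by electrochemiluminescence: total nucleolin captured on beads via anti-nucleolin antibody, phospho-nucleolin detected with a phospho-specific IgM plus ruthenium-labelled anti-mouse IgM. EC50 is the mean of at least two independent determinations.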

[7] = species on record: Canis familiaris; experiment: Induction of QTc prolongation in canine cardiovascular model; type: functional, organism-based; settings: Canis lupus familiaris; Heart
[8] = Solubility at pH 4; type: physicochemical; settings: buffer
[9] = species on record: Canis familiaris; experiment: Induction of QTc prolongation in canine cardiovascular model at 35 uM; type: functional, organism-based; settings: Canis lupus familiaris, Heart

SMILES | IC50 [1] [nM] | Ratio IC50 [2] | clearance [3] [mL/min/kg] | half-life [4] [h] | IC50 [5] [nM] | EC50 [6] [nM] | Activity [7] | solubility [8] [µg/mL] | Activity [9]
CC(=O)C1=NN2c3ccccc3OC[C@H]2[C@H]1c1ccccc1 | 800 |  |  |  |  |  |  |  | 
CC(=O)C1=NN2c3cc(F)ccc3OC[C@H]2[C@@]1(CCCN(C)C)c1ccccc1 | 1.6 | 2.3 | 52 | 5.7 | 5940 | 7.4 |  |  | 
CC(=O)C1=NN2c3cc(F)ccc3OC[C@H]2[C@@]1(CCCN1CCNC(=O)CC1)c1ccccc1 | 1.5 | 3.3 | 15 | 2.4 | 17000 | 6.9 |  |  | 
CC(=O)C1=NN2c3cc(C)ccc3OC[C@H]2[C@@]1(CCCN(C)C)c1ccccc1 | 1.8 | 2.3 | 37 | 8.3 | 2400 | 6.4 |  |  | 
CC(=O)C1=NN(c2cc(F)ccc2F)C[C@@]1(CCCN1CCN(C(C)=O)CC1)c1ccccc1 | 3 |  |  |  |  |  | Active |  | 
CC(=O)C1=NN2c3cc(F)ccc3OC[C@H]2[C@@]1(CCCO)c1ccccc1 | 5.2 | 0.6 |  |  | 18000 | 11 |  |  | 
CC(=O)C1=NN2c3cc(C)ccc3OC[C@H]2[C@@]1(CCCN1CCOCC1)c1ccccc1 | 1 | 1.4 |  |  | 6300 | 11 |  |  | 
CC(=O)C1=NN2c3cc(F)ccc3OC[C@H]2[C@@]1(CCCN1CCNCC1)c1ccccc1 | 4.3 | 40 | 40 | 3.5 | 4600 | 5 |  |  | 
CC(=O)C1=NN2c3cc(Cl)ccc3OC[C@H]2[C@@]1(CCCN1CCN(C(C)=O)CC1)c1ccccc1 | 1 | 1.6 |  |  | 5600 | 9 |  |  | 
CC(=O)C1=NN2c3cc(Cl)ccc3OC[C@H]2[C@@]1(CCCN(C)C)c1ccccc1 | 1 |  |  |  |  | 4.8 |  |  | 
CC(=O)C1=NN2c3cc(F)ccc3OC[C@H]2[C@H]1c1ccccc1 | 155 |  |  |  |  |  |  |  | 
CC(=O)C1=NN2c3cc(Cl)ccc3OC[C@H]2C1(CCCN1CCOCC1)c1ccccc1 (mixture of isomers) | 1.8 | 1.5 |  |  | 3300 | 13 |  |  | 
CC(=O)C1=NN2c3cc(F)ccc3OC[C@H]2[C@@]1(CCCN1CCN(C(C)=O)CC1)c1ccccc1 | 1.6 |  | 14 | 5.6 |  | 5 |  | > 4000 | inactive
CC(=O)C1=NN2c3cc(F)ccc3OC[C@H]2[C@@]1(CCCN1CCC(=O)N(C)CC1)c1ccccc1 | 0.9 | 2.6 | 11 | 3.9 | 9600 | 4.8 |  |  | 
CC(=O)C1=NN2c3cc(F)ccc3OC[C@H]2[C@@]1(CCCN1CCOCC1)c1ccccc1 | 0.4 | 0.8 |  |  | 6100 | 4.4 |  |  | 
CC(=O)C1=NN2c3cc(F)ccc3OC[C@H]2[C@@]1(CCCN)c1ccccc1 | 0.5 | 1.7 |  |  | 940 | 2.5 |  |  | 
